ChEMBL document CHEMBL3407476, “Design, synthesis and cytotoxic evaluation of 4-methylidenepyrazolidin-3-ones” (Eur J Med Chem, 2015)

Tests used:
[1] = Cytotoxicity against human HL60 cells assessed as growth inhibition after 48 hrs by MTT assay; format: functional, cell-based; settings: HL-60, 48 h
Procedure, shortened: (§1)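 Leukemia cells in RPMI 1640 and MCF-7 in DMEM, both with 10% heat-inactivated FBS. HUVECs were grown per the supplier's protocol at passages 3–8. Cultures were kept at 37 °C in humidified 5% CO₂ and seeded at 8 × 10³ cells/well. After 24 h, compounds from fresh DMSO stocks were added over 10^-7 to 10^-3 M. Absorbance was read at 560 nm against untreated cells. IC50 came from concentration–response curves, as mean ± SD of at least three experiments.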

[2] = Cytotoxicity against human NALM6 cells assessed as growth inhibition after 48 hrs by MTT assay; format: functional, cell-based; settings: NALM-6, 48 h; procedure, shortened: as §1
[3] = test system: MCF7; test: Cytotoxicity against human MCF7 cells assessed as growth inhibition after 48 hrs by MTT assay; format: functional, cell-based; settings: MCF7, 48 h; procedure, shortened: as §1
[4] = test system: HUVEC; test: Cytotoxicity against HUVEC assessed as growth inhibition after 48 hrs by MTT assay; format: cell-based; settings: Homo sapiens; procedure, shortened: as §1
[5] = Therapeutic index, ratio of IC50 for HUVEC to IC50 for human NALM6 cells; format: cell-based, NALM-6; settings: HUVEC and NALM6 cells, read-out: Ratio IC50
[6] = Therapeutic index, ratio of IC50 for HUVEC to IC50 for human HL60 cells; format: cell-based, HL-60; settings: HUVEC and HL60 cells, read-out: Ratio IC50

| SMILES | IC50 [1] [µM] | IC50 [2] [µM] | IC50 [3] [µM] | IC50 [4] [µM] | selectivity ratio [5] | selectivity ratio [6] |
| --- | --- | --- | --- | --- | --- | --- |
| C=C1C(=O)N(c2ccccc2)N(C)C1CC (stereo not given) | 750 | 576 | 185 | – | – | – |
| C=C1C(=O)N(c2ccccc2)N(c2ccccc2)C1C (stereo not given) | 5.85 | 6.98 | 12.5 | 29.9 | 4 | 5 |
| C=C1C(=O)N(c2ccccc2)N(c2ccccc2)C1CCCC (stereo not given) | 8.92 | 29.1 | 25.2 | 27 | – | – |
| C=C1C(=O)N(c2ccccc2)N(C)C1c1ccccc1 (stereo not given) | 40.9 | 24.4 | 84.4 | – | – | – |
| C=C1C(=O)N(c2ccccc2)N(C)C1CCCC (stereo not given) | 460 | 432 | 235 | – | – | – |
| C=CC1C(=C)C(=O)N(c2ccccc2)N1c1ccccc1 (stereo not given) | 1.32 | 0.74 | 5.1 | 2.73 | 4 | – |
| C=C1C(=O)N(c2ccccc2)N(C)C1c1ccc(OC)cc1 (stereo not given) | 37.3 | 49.3 | 75 | – | – | – |
| C=C1C(=O)NC(C)C1c1ccc(Br)cc1 (stereo not given) | 515 | 439 | – | – | – | – |
| C=C1CN(C)N(c2ccc(Br)cc2)C1=O | 51.8 | 62 | 43.8 | – | – | – |
| C=C1CN(C)N(c2ccccc2)C1=O | 45.7 | 56 | 56 | – | – | – |
| C=C1C(=O)N(c2ccccc2)N(c2ccccc2)C1CC (stereo not given) | 8.89 | 14.9 | 20 | 23.9 | – | – |
| C=C1CN(C)N(c2ccc(Cl)cc2)C1=O | 38.1 | 51.9 | 45.2 | – | – | – |
| C=C1C(=O)N(c2ccccc2)N(C)C1C (stereo not given) | 531 | 412 | 153 | – | – | – |
| C=C1C(=O)N(c2ccccc2)N(C)C1CCCCCCCCC (stereo not given) | 49.9 | 57.5 | 91.1 | – | – | – |
| C=C1CN(C)N(c2ccc(C)cc2)C1=O | 65.7 | 90.1 | 59.1 | – | – | – |
| C=C1C(=O)N(c2ccccc2)N(c2ccccc2)C1c1ccccc1 (stereo not given) | 1.61 | 3.82 | 4.5 | 4.46 | – | – |
